Screening data: PubChem BioAssay, several laboratories
A selection: hits, their analogues and other compounds. The true share with any hit is near 4%.
S1P3 antag – S1P3 (human) receptor antagonism. Q99500. CHO S1P3 NFAT-BLA reporter, FRET fluorescence, antagonist mode. inhibition, % at 4.98 µM. 170,000 tested, 0.27% active;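 active = inhibition above the plate cutoff, the mean inhibition of test wells on that plate plus 3 SD, cut at about 28% in these data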;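 note: cells challenged with S1P at its EC80 of 0.8 µM; blue over green emission ratio from cleaved BLA substrate after 4 h stimulation; 0% = S1P-stimulated wells and 100% = unstimulated DMSO-only wells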
Target sequence (Q99500 whole entry, looked up): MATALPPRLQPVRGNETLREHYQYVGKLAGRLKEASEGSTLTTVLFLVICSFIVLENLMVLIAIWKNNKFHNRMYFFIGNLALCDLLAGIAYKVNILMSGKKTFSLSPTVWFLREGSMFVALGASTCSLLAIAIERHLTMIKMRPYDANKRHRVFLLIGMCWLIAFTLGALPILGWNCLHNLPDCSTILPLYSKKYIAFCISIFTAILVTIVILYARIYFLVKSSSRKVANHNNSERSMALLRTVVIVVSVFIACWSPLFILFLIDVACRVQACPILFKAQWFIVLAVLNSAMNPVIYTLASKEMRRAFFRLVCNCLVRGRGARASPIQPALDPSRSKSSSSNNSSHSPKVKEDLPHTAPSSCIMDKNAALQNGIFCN
MDM2 E3 inh – blocks human Mdm2 ubiquitin ligase activity | AID 1230 | Q00987 | 210,000 tested, 0.11% active | signal enhancement, % at 5 µM | cell-based MDM2 ubiquitination luciferase reporter, 2 h; 0 = plate control, 100 = twice control, blank-subtracted;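 active = signal enhancement of 30% or more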;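 note: luminescence tracks abundance of the self-degrading MDM2-luciferase fusion protein; higher signal means inhibition of MDM2 E3 ligase activity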
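Material: stable MDM2–luciferase fusion reporter cells / Quantity: 2000 cells/well / Dosing: single 5 µM compound dose, 0.2% final DMSO / Buffer or medium: DMEM / Schedule: 4 h cell settling then 2 h compound exposure, 37 °C / Detection: luminescence with SteadyLite reagent, 15 min at room temperature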
Hsp70 act – Hsp70 transcriptional activation, primary screen | HeLa Hsp70 promoter luciferase reporter, luminescence; scaled: vehicle 0, proteasome-inhibitor control 100% | activation, % at 10 µM | 200,000 tested, 0.04% active | AID 1203;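 active = activation above the mean across all tested compounds plus 3 SD, cutoff set per campaign, cut at about 5.5% in these data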;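 note: 100% = MG132 at 30 µM as the positive control and 0% = DMSO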
CHOP inhibitor – blocks CHOP induction under ER stress. CHO-K1 CHOP-promoter luciferase, tunicamycin-induced, 15-18 h. inhibition, % at 10 µM. 220,000 tested, 3.8% active;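 active = compounds that reduced the stress-induced luciferase reporter signal by more than about 70% of percent inhibition, limit read from the data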;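 note: 0% = tunicamycin plus vehicle and 100% = wells without tunicamycin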
* marks the source's active call; other numbers are inactive results; x = no result shown.

SMILES | S1P3 antag | MDM2 E3 inh | Hsp70 act | CHOP inhibitor
Cc1cc(C(=O)OCC(=O)Nc2nc(-c3ccccc3)cs2)c(C)o1 | 9 | -9 | 0 | 94*
COc1ccc(CC(=O)Nc2nnc(C(C)(C)C)s2)cc1OC | -9 | -5 | 0 | 2
CC(=O)c1c(C)[nH]c(C(=O)Nc2nc(-c3ccccc3)c(C)s2)c1C | -3 | 3 | 0 | -4
NS(=O)(=O)c1ccc(CCNC(=O)CCCCCn2c(=S)[nH]c3ccc(Br)cc3c2=O)cc1 | -12 | -3 | 0 | 5
COc1ccc(C2CC(O)(c3ccccc3)Oc3cc(OC)cc(OC)c32)cc1 (configuration not stated) | x | -16 | x | 85*
Cc1[nH]c2ccccc2c1C(O)CN1CCN(c2cccc(C(F)(F)F)c2)CC1 (configuration not stated) | -29 | -2 | 0 | 74*
Cc1cccnc1NC(=O)c1c(O)c2cccc3c2n(c1=O)CCC3 | 1 | -4 | 0 | 80*
CC(C)(C)c1ccc(C2C(C#N)=C(N)Oc3n[nH]c(-c4cccnc4)c32)cc1 (configuration not stated) | 11 | x | x | 76*
Cc1ccc(-n2nnnc2C(Cl)(Cl)c2nnnn2-c2ccc(C)cc2)cc1 | x | -11 | 0 | 80*
Cc1onc(-c2ccccc2Cl)c1C(N)=O | -11 | -8 | 0 | 34
CCOc1ccc(-c2nnn(CC(=O)Nc3cc(OC)ccc3OC)n2)cc1OCC | 5 | -17 | 0 | 39
COc1ccc(CNC(=O)c2csc(Cc3ccccc3)n2)cc1 | x | 8 | 0 | 27
CCOC(=O)c1c(C)n(C)c2cc(-c3ccc(C)cc3)c(O)cc12 | 7 | -4 | 0 | 81*
FC(F)(F)c1cccc(N2CCN(c3ccc4nnc(-c5ccccc5)n4n3)CC2)c1 | 8 | 1 | 0 | 85*
O=C(NCc1ccccc1)N1CCN(c2ccc(F)cc2)CC1 | x | 0 | 0 | -10
Cn1c(SCC(=O)c2ccc3c(c2)NC(=O)CO3)nc2ccccc21 | 0 | -19 | 0 | 86*
CCOC(=O)c1c(C)nc2c(c1-c1ccc(OC)c(OC)c1)C(=O)c1ccccc1-2 | x | -13 | 0 | 85*
COc1ccccc1N1CCN(C2CCN(S(=O)(=O)c3ccc4ccccc4c3)CC2)CC1 | x | 1 | 0 | 44
C=CCN(CC=C)C(=S)Nc1ccc(OC)c(OC)c1 | -12 | -1 | 0 | -1
O=C(NC(NNc1ccc([N+](=O)[O-])cc1)(C(F)(F)F)C(F)(F)F)c1ccc(Cl)cc1 | x | -10 | 0 | 79*
Cc1cccc2sc(NC(=O)c3ccc(Cl)s3)nc12 | -2 | -2 | 0 | 56
Cc1cc(C)cc(-n2cccc2/C=C2/C(=N)N3C(=NC2=O)SN=C3S(C)(=O)=O)c1 | -18 | -8 | 0 | 17
COc1ccc(CNC(=S)Nc2cccc(C)c2)cc1 | x | -21 | 0 | 53
O=Nc1ccc(NOC(=O)c2ccccc2Br)cc1 | 1 | -12 | 0 | 5
Cc1ccc(/C=C/c2ccc(=O)n(Cc3ccc(F)cc3)n2)cc1 | 6 | -21 | 0 | 79*
SMILES | S1P3 antag | MDM2 E3 inh | Hsp70 act | CHOP inhibitor
S=C(NNc1ccnc2cc(Cl)ccc12)Nc1ccc(Cl)cc1Cl | 16 | x | x | 96*
COC(=O)c1ccccc1NC(=O)C1CC(c2ccccc2O)=NO1 (configuration not stated) | -1 | 0 | 0 | 15
Cc1cc(=O)n2[nH]c(-c3ccc(F)cc3)nc2n1 | -32 | -14 | 0 | -5
Clc1ccc(Sc2cnc3ccccc3n2)cc1 | x | 4 | 1 | 76*
Cc1ccc(N(CC(=O)Nc2cc(Cl)ccc2Oc2ccccc2)S(C)(=O)=O)cc1C | x | -14 | 0 | 89*
CC(C)(C)c1ccc(OCCCC(=O)Nc2ccc(S(N)(=O)=O)cc2)cc1 | 0 | -15 | 0 | 55
CCCCCCc1nc2ccccc2c(=O)n1NC(=O)c1c(O)c2cccc3c2n(c1=O)CCC3 | x | 0 | 0 | 85*
Cc1cc(C)n(CCC(=O)N/N=C/c2c(O)ccc3ccccc23)n1 | 4 | x | x | 88*
CCCCCCCCC(=O)N/N=C/c1cccc(Br)c1 | x | -1 | 0 | 87*
CCOC(=O)CN1C(=O)C(Sc2n[nH]c(-c3ccc(O)cc3)n2)CCc2ccccc21 (configuration not stated) | x | -11 | 0 | 5
O=C(OCc1ccc(Cl)cc1)c1ccccc1C(=O)c1ccccc1 | x | -6 | 0 | 27
CCC1(C(=O)c2ccc(Cl)cc2)C2c3ccccc3OC(=O)C21C(=O)Nc1ccccc1 (configuration not stated) | -6 | -7 | 0 | 78*
N#CC1=C(SCC(=O)Nc2ccc(C(=O)O)cc2)NC(=O)CC1c1ccco1 (configuration not stated) | -1 | -5 | x | 0
O=C(O)c1cc(N=Nc2c(O)ccc3ccccc23)cc(C(=O)O)c1 | -3 | -19 | 0 | 9
O=C(COC(=O)c1ccc(Cl)nc1)NCCC1=CCCCC1 | -9 | -7 | 1 | 2
